Assay results from ChEMBL document CHEMBL6134787, “Fexinidazole optimization: enhancing anti-leishmanial profile, metabolic stability and hERG safety” (RSC Med Chem, 2024).
Calls of active or inactive are those of the source. The rule behind the calls is not given here.

Key:
[1] = system: Leishmania donovani; assay: Antileishmanial activity against miltefosine resistant Leishmania donovani HU3MILR40 promastigotes […] assessed as inhibition of parasite growth incubated for 72 hrs by automatic microtiter plate reader analysis; assay type: functional, organism-based
How it was run: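 Promastigote (free parasite) assay: Schneider's Drosophila medium with 4 mM glutamine, 25 μg mL−1 gentamicin, 10% heat-inactivated FBS, pH 6.9, 27 °C. 1.5 × 10^5 promastigotes per well exposed to a concentration series for 72 h at 27 °C.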

[2] = system: Leishmania donovani; assay: Antileishmanial activity against wild type Leishmania donovani HU3 promastigotes […] assessed as inhibition of parasite growth incubated for 72 hrs by automatic microtiter plate reader analysis; assay type: functional, organism-based
[3] = Hepatotoxicity against mouse TAMH cells assessed as cell viability at 125 uM incubated for 48 hrs by MTT assay; assay type: toxicity, cell-based
How it was run: (§1)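 TAMH mouse liver cells in FCS-free DMEM/F12 with 5% PANEXIN NTA, 10 mM nicotinamide and gentamicin. Seeded at 20 000/well and attached 24 h at 37 °C, 5% CO2. DMSO-diluted compounds were applied for 24 or 48 h. MTT was added for 4 h, formazan dissolved in DMSO and A570 read. Viability was background-corrected and expressed relative to DMSO controls; mean ± SD, ≥3 experiments.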

[4] = system: Leishmania major; assay: Antileishmanial activity against wild type Leishmania major FV1 promastigotes […] assessed as inhibition of parasite growth incubated for 72 hrs by automatic microtiter plate reader analysis; assay type: functional, organism-based
How it was run: (§2)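 Promastigotes were grown in Schneider's medium (4 mM glutamine, gentamicin, 10% heat-inactivated FBS, pH 6.9, 27 °C). Cells were seeded at 1.5 × 10^5/well and exposed to a concentration series for 72 h at 27 °C.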

[5] = Cytotoxicity against mouse L929 cells assessed as inhibition of cell growth incubated for 72 hrs by MTS assay; assay type: toxicity, cell-based
How it was run: (§3)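 Cells in DMEM + 10% heat-inactivated FBS with penicillin/streptomycin at 37 °C, 5% CO2. They were seeded at 1 × 10^4/well and incubated with a concentration series for 72 h at 37 °C. Viability was read by MTS/PMS assay at 490 nm and IC50 derived.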

[6] = Metabolic stability in rat liver microsome assessed as compound remaining at 20 uM measured after 32 mins in presence of NADP and GSH by HPLC analysis; assay type: ADME; conditions: liver microsomes, read-out: Stability
How it was run: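 Rat liver microsomes (final 2 mg/mL) in 50 mM phosphate pH 7.4 with 0.3 mM NADP+, 5.3 mM glucose-6-phosphate, G6PDH, 10 mM MgCl2 and 5 mM EDTA. 20 μM compound added at 37 °C. Aliquots at 0, 16 and 32 min were quenched in ice-cold acetonitrile and centrifuged. HPLC peak area at 254/280 nm was expressed relative to 0 min.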

[7] = system: Leishmania braziliensis; assay: Antileishmanial activity against wild type Leishmania braziliensis UA847 promastigotes […] assessed as inhibition of parasite growth incubated for 72 hrs by automatic microtiter plate reader analysis; assay type: functional, organism-based; how it was run: as §2
[8] = system: Leishmania amazonensis; assay: Antileishmanial activity against wild type Leishmania amazonensis LV78 promastigotes […] assessed as inhibition of parasite growth incubated for 72 hrs by automatic microtiter plate reader analysis; assay type: functional, organism-based; how it was run: as §2
[9] = Metabolic stability in rat liver S9 fraction assessed as compound remaining at 20 uM measured after 32 mins in presence of NADP and GSH by HPLC analysis; assay type: ADME, subcellular; conditions: read-out: Stability
How it was run: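 Rat liver S9 (final 4 mg/mL) in 50 mM phosphate pH 7.4 with NADPH-regenerating system (0.3 mM NADP+, 5.3 mM glucose-6-phosphate, G6PDH), 10 mM MgCl2 and 5 mM EDTA. Pre-warmed 10 min at 37 °C, then 20 μM compound and 5.5 μM GSH added. Samples taken at 0, 16 and 32 min were quenched in ice-cold acetonitrile. HPLC (254/280 nm) peak area was expressed relative to 0 min.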

[10] = system: RAW264.7; assay: Cytotoxicity against mouse RAW264.7 cells assessed as inhibition of cell growth incubated for 72 hrs by MTS assay; assay type: functional, cell-based; conditions: RAW264.7, 72 h; how it was run: as §3
[11] = Hepatotoxicity against mouse TAMH cells assessed as cell viability at 7.8 to 125 uM incubated for 24 to 48 hrs by MTT assay; assay type: toxicity, cell-based; conditions: dose lower 7.8 µM, time lower 24 hrs, dose upper 125 µM, time upper 48 hrs, read-out: Activity; how it was run: as §1
[12] = target: Voltage-gated inwardly rectifying potassium channel KCNH2 (Homo sapiens, UniProt Q12809); assay: Inhibition of human ERG stably overexpressed in HEK293 cells incubated for 30 mins by FLIPR assay; assay type: toxicity, cell-based; conditions: human, hek293, 0.5 h; time 30 min
[13] = Hepatotoxicity against human HepG2 cells assessed as cell viability at 125 uM incubated for 48 hrs by MTT assay; assay type: toxicity, cell-based; conditions: hepg2, 48 h, 125 µM
How it was run: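 HEP-G2 cells in RPMI 1640 + 10% heat-inactivated FBS, penicillin/streptomycin. Seeded at 15 000/well and attached 24 h at 37 °C, 5% CO2. Compounds were serially diluted in DMSO, with 24 or 48 h exposure. MTT (2.5 mg/mL solution) was added for 4 h, formazan dissolved in DMSO and A570 read. Viability was background-corrected against DMSO-treated cell controls; mean ± SD, ≥3 experiments.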

[14] = system: Leishmania donovani; assay: Antileishmanial activity against miltefosine resistant Leishmania donovani HU3MILR40 amastigotes infected in mouse peritoneal macrophage assessed as inhibition of parasite growth incubated for 72 hrs by giemsa staining based analysis; assay type: functional, organism-based
How it was run: (§4)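 Mouse peritoneal macrophages in DMEM + 10% heat-inactivated FBS, penicillin/streptomycin; 1 × 10^5 cells per well on coverslips, adhered overnight at 37 °C, 5% CO2, non-adherent cells washed off. Infected overnight with late-log promastigotes at parasite:macrophage 40:1. Compound exposure 72 h at 37 °C; Giemsa stain, amastigotes per 100 macrophages counted, IC50 derived; means ± SD of 3–4 independent experiments.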

[15] = system: Leishmania donovani; assay: Antileishmanial activity against miltefosine resistant Leishmania donovani HU3MILR40 amastigotes infected in mouse peritoneal macrophage assessed as inhibition of parasite growth at 20 uM incubated for 72 hrs by giemsa staining based analysis; assay type: functional, organism-based
How it was run: (§5)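 Adherent mouse peritoneal macrophages on coverslips infected overnight with late-log HU3MILR40 promastigotes (40 parasites per macrophage), then exposed to compound at a single fixed concentration in DMEM + 10% FBS for 72 h at 37 °C. Giemsa-stained coverslips imaged at 1000×; amastigotes per 100 macrophages counted versus DMSO control; mean ± SD of three independent experiments, Student's t-test.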

[16] = Cytotoxicity against mouse peritoneal macrophage assessed as inhibition of cell growth incubated for 72 hrs by giemsa staining based analysis; assay type: toxicity; conditions: peritoneal macrophages
[17] = system: Leishmania donovani; assay: Antileishmanial activity against wild type Leishmania donovani HU3 amastigotes infected in mouse peritoneal macrophage assessed as inhibition of parasite growth incubated for 72 hrs by giemsa staining based analysis; assay type: functional, organism-based; how it was run: as §4
[18] = system: Leishmania braziliensis; assay: Antileishmanial activity against wild type Leishmania braziliensis UA847 amastigotes infected in mouse peritoneal macrophage assessed as inhibition of parasite growth incubated for 72 hrs by giemsa staining based analysis; assay type: functional, organism-based
How it was run: (§6)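 Mouse peritoneal macrophages (1 × 10^5/well on coverslips, DMEM + 10% heat-inactivated FBS, penicillin/streptomycin) adhered overnight at 37 °C, 5% CO2. They were infected overnight with late-log promastigotes at a 20:1 parasite:macrophage ratio. Cells were then treated with compound for 72 h at 37 °C and Giemsa-stained. Amastigotes per 100 macrophages were counted to derive IC50; mean ± SD of 3–4 independent experiments.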

[19] = system: Leishmania amazonensis; assay: Antileishmanial activity against wild type Leishmania amazonensis LV78 amastigotes infected in mouse peritoneal macrophage assessed as inhibition of parasite growth incubated for 72 hrs by giemsa staining based analysis; assay type: functional, organism-based; how it was run: as §6
[20] = Selectivity ratio of IC50 for cytotoxicity against mouse peritoneal macrophage assessed as inhibition of cell growth to IC50 for antileishmanial activity against miltefosine resistant Leishmania donovani HU3MILR40 amastigotes infected in mouse peritoneal macrophage assessed as inhibition of parasite growth; assay type: toxicity, cell-based; conditions: peritoneal macrophages, read-out: Ratio IC50
[21] = target: T1, hERG (KCNH2) (Homo sapiens, UniProt Q12809); assay: Inhibition of human ERG stably overexpressed in HEK293 cells assessed as remaining activity at 6 uM incubated for 30 mins by FLIPR assay; assay type: toxicity, cell-based; conditions: HEK293 cells stably overexpressing hERG, read-out: Activity
How it was run: (§7)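 HEK-293 cells stably expressing hERG, seeded at 60 000/well and grown 24 h. Compounds were added in DMSO (final 0.5%) and incubated 30 min in the dark. After 20 s baseline, Tl+ stimulus (3 mM) was added and fluorescence (ex 485/em 535 nm) recorded for 2.5 min.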

[22] = system: Leishmania donovani; assay: Antileishmanial activity against miltefosine resistant Leishmania donovani HU3MILR40 amastigotes infected in mouse peritoneal macrophage assessed as inhibition of parasite growth at 1.5 uM incubated for 72 hrs by giemsa staining based analysis; assay type: functional, organism-based; how it was run: as §5
[23] = target: T1, hERG (KCNH2); assay: Inhibition of human ERG stably overexpressed in HEK293 cells at 100 uM incubated for 30 mins by FLIPR assay; assay type: toxicity, cell-based; conditions: HEK293 cells stably overexpressing hERG; how it was run: as §7

Voltage-gated inwardly rectifying potassium channel KCNH2, sequence (Q12809 whole entry): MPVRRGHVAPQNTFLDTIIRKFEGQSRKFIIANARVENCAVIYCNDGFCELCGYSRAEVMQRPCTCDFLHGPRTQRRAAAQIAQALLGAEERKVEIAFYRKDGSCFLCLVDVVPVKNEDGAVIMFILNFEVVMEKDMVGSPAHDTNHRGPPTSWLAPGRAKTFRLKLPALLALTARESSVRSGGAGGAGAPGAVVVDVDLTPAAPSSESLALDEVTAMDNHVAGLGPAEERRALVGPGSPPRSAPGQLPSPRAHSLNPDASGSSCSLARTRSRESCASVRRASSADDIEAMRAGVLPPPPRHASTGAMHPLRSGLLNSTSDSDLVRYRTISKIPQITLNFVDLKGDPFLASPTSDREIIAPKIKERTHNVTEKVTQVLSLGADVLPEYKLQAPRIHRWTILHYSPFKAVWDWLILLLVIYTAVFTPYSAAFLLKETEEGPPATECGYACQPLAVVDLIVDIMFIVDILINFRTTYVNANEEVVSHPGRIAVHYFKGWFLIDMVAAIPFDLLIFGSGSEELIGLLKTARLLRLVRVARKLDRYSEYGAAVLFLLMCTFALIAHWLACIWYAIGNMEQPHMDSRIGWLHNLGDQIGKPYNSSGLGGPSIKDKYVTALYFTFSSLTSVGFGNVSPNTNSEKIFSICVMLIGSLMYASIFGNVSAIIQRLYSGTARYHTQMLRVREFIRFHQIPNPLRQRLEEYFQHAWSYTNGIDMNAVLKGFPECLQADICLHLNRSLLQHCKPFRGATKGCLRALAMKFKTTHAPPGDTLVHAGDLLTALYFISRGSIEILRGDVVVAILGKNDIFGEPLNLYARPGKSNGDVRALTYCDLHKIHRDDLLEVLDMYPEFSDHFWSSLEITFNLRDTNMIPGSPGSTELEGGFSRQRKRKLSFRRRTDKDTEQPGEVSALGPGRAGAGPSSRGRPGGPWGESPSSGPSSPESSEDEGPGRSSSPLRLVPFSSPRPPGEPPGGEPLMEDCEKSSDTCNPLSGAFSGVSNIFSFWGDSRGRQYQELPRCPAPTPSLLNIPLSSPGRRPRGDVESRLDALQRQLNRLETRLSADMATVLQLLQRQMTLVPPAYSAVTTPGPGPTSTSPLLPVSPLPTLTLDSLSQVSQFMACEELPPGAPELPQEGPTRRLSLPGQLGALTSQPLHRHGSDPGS
T1 sequence (Q12809 whole entry): as above

| SMILES | IC50 [1] [µM] | IC50 [2] [µM] | IC50 [4] [µM] | IC50 at 72 h [5] [µM] | remaining at 32 min, 20 µM [6] [%] | IC50 [7] [µM] | IC50 [8] [µM] | remaining at 32 min, 20 µM [9] [%] | IC50 [10] [µM] | viability at up to 125 µM [11] [%] | IC25 [12] [µM] | IC50 [14] [µM] | IC50 at 72 h [16] [µM] | IC50 [17] [µM] | IC50 [18] [µM] | IC50 [19] [µM] | further results |
| --- | --- | --- | --- | --- | --- | --- | --- | --- | --- | --- | --- | --- | --- | --- | --- | --- | --- |
| Cn1c([N+](=O)[O-])cnc1COc1ccc(S(C)(=O)=O)cc1 [FEXINIDAZOLE SULFONE] | 5.6 | 3.8 | 1.7 | > 100 | 100 | 5.9 | 9.4 | 100 | > 100 | > 50 | 42.2 | – | – | – | – | – | Activity [3]: Non-toxic; Activity [13]: Non-toxic |
| CCCCCCCCCCCCCCCCOP(=O)([O-])OCC[N+](C)(C)C [MILTEFOSINE] | > 40 | 6.9 | 7 | 81.5 | – | 17.8 | 22 | – | 9.9 | – | – | > 20 | > 40 | 2.7 | 3.2 | 9.6 | Activity [15]: inactive |
| CSc1ccc(OCC2Cn3cc([N+](=O)[O-])nc3O2)cc1 (racemic) | 0.4 | 1 | 3.4 | > 100 | 55.8 | 1.5 | 1.8 | 90.4 | > 100 | > 50 | 2.9 | 0.4 | > 100 | 0.3 | 0.7 | 0.7 | selectivity ratio [20]: > 250; activity at 0.5 h, 6 µM [21]: 81%; Activity [22]: Active |
| CSc1ccc(CCc2ncc([N+](=O)[O-])n2CCO)cc1 | > 20 | > 20 | > 20 | > 100 | 20.5 | > 20 | > 20 | 76.8 | > 100 | > 50 | 6 | – | – | – | – | – | inhibition at 0.5 h, 100 µM [23]: 100% |
